According to ChEMBL document CHEMBL3286351, “Antibacterial evaluation of structurally amphipathic, membrane active small cationic peptidomimetics: synthesized by incorporating 3-amino benzoic acid as peptidomimetic element” (Eur J Med Chem, 2014):
Values after ≈ are worked out from the molar mass of the structure shown. Active and inactive are the calls of the source. The rule behind the calls is not given here. Where a SMILES comes first, the peptide text is derived from it. [ ]: non-standard residue; d: D form. 3Abz = Nc1cccc(C(=O)O)c1; Orn = NCCC[CH](N)C(=O)O

Assays:
alpha chymotrypsin = experiment: Proteolytic stability assessed as alpha chymotrypsin (unknown origin)-mediated compound degradation by measuring compound remaining after 4 days by RP-HPLC analysis; format: ADME; settings: human, read-out: Stability
Method in brief: (§1)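 Compound at 1 mg/mL in 0.1 M NH4HCO3 (pH 8.2) combined with trypsin or α-chymotrypsin solution (1 mg enzyme per 50 mL of the same buffer) at 37 °C. Aliquots taken over time and quenched with 10% formic acid. Remaining compound quantified by C18 RP-HPLC. An enzyme-free control was run for each test.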

Pseudomonas aeruginosa = experiment: Antibacterial activity against Pseudomonas aeruginosa MTCC 2295 assessed as growth inhibition after 18 hrs by CLSI microdilution broth assay; format: functional; settings: MTCC 2295, 18 h
Staphylococcus aureus [1] = experiment: Antibacterial activity against Staphylococcus aureus MTCC 3160 assessed as growth inhibition treated for 16 days by two-fold dilution assay; format: functional, organism-based
Staphylococcus aureus [2] = experiment: Antibacterial activity against Staphylococcus aureus MTCC 3160 assessed as growth inhibition after 18 hrs by CLSI microdilution broth assay; format: functional; settings: MTCC 3160, 18 h
[3] = Proteolytic stability assessed as trypsin (unknown origin)-mediated compound degradation by measuring compound remaining after 4 days by RP-HPLC analysis; format: ADME; settings: human, 96 h; method in brief: as §1
Lipid bilayer [4] = experiment: Membrane permeabilization in bacterial membrane model consisting large unilamellar vesicle of dipalmitoylphosphatidylcholine:dipalmitoylphosphatidylglycerol at ratio of 7:3 assessed as calcein release after 5 mins by fluorescence assay; format: cell membranes
Method in brief: (§2)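 LUVs of DPPC:DPPG 7:3 (w/w) loaded with 70 mM calcein (150 mM NaCl, 0.1 mM EDTA, pH 7.4). Made by freeze-thaw and extrusion through 100 nm filters; free dye removed on Sephadex G-50; diameter 110-130 nm. Diluted to 40 µM lipid and exposed to 5-15 µg/mL compound. Fluorescence read at ex 490/em 520 nm each minute for 20 min, then every 10 min. Triton X-100 defined 100% release.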

[5] = Selectivity ratio of HC50 for hemolysis in human RBC to MIC for Staphylococcus aureus
HaCaT [6] = experiment: Cytotoxicity against human HaCaT cells assessed as decrease in cell viability after 24 hrs by MTT assay; format: cell-based
Method in brief: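 HaCaT keratinocytes grown as a monolayer in DMEM with 10% FBS and penicillin/streptomycin, 37 °C, 5% CO2. Seeded 24 h, then exposed to compound for 24 h. MTT (5 mg/mL stock in PBS) added for 4 h; formazan dissolved in isopropanol and read at 570 nm. Growth inhibition calculated relative to medium-only controls. Two independent experiments in triplicate.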

Staphylococcus aureus [7] = experiment: Bactericidal activity against Staphylococcus aureus MTCC 3160 assessed as number of bacteria at 4 times MIC measured within 30 mins by time kill assay (reference value: 10^6 CFU/ml); format: functional
Method in brief: (§3)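 Time-kill assay. […] Aliquots taken at fixed intervals were serially diluted and plated on Mueller-Hinton agar. CFU were counted after 24 h at 37 °C. Two independent experiments, each in triplicate.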

[8] = Proteolytic stability assessed as alpha chymotrypsin (unknown origin)-mediated compound degradation after 24 hrs by RP-HPLC analysis; format: ADME; settings: human; method in brief: as §1
[9] = Retention time of the compound by HPLC analysis; format: physicochemical
Method in brief: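 Analytical RP-HPLC on a C18 column (5 µm, 4.6 × 250 mm) at room temperature. Run a linear gradient of 0.5-60% acetonitrile containing 0.05% TFA against water containing 0.05% TFA at 0.5 mL/min.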

Escherichia coli [10] = experiment: Bactericidal activity against Escherichia coli MTCC 723 assessed as number of bacteria at 4 times MIC measured within 30 mins by time kill assay (reference value: 10^6 CFU/ml); format: functional; method in brief: as §3
Lipid bilayer [11] = experiment: Membrane permeabilization in bacterial membrane model consisting large unilamellar vesicle of dipalmitoylphosphatidylcholine:dipalmitoylphosphatidylglycerol at ratio of 7:3 assessed as calcein release at 15 ug/ml after 90 mins by fluorescence assay; format: cell membranes; method in brief: as §2
Bacillus subtilis = experiment: Antibacterial activity against Bacillus subtilis MTCC 2763 assessed as growth inhibition after 18 hrs by CLSI microdilution broth assay; format: functional; settings: MTCC 2763, 18 h
Escherichia coli [12] = experiment: Induction of membrane damage in Escherichia coli at 4 times MIC after 2 hrs by DAPI/propidium iodide staining based fluorescence microscopy; format: functional, organism-based
Method in brief: (§4)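 Stained with PI (5 µg/mL) for 15 min in the dark at 0 °C, washed, then DAPI (10 µg/mL) for 15 min in the dark at 0 °C. Untreated cells processed identically as controls. Imaged by fluorescence microscopy with a 60× oil objective.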

Escherichia coli [13] = experiment: Antibacterial activity against Escherichia coli MTCC 723 assessed as growth inhibition after 18 hrs by CLSI microdilution broth assay; format: functional; settings: MTCC 723, 18 h
Staphylococcus aureus [14] = experiment: Induction of membrane damage in Staphylococcus aureus at 4 times MIC after 2 hrs by DAPI/propidium iodide staining based fluorescence microscopy; format: functional, organism-based; method in brief: as §4
Staphylococcus aureus [15] = experiment: Antibacterial activity against methicillin-resistant Staphylococcus aureus ATCC BAA-1720 assessed as growth inhibition treated for 16 days by two-fold dilution assay; format: functional, organism-based
Method in brief: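 Serial-passage resistance study. Start from the initial MIC by broth microdilution, then expose cells to doubling dilutions in triplicate wells. After each 18 h incubation, pool the wells with the highest concentration still showing visible growth and re-inoculate at about 2 × 10^6 CFU/mL.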

HaCaT [16] = experiment: Cytotoxicity against human HaCaT cells at 100 to 500 ug/ml after 24 hrs by LDH release assay; format: cell-based
Method in brief: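 HaCaT cells (DMEM with 10% FBS, 37 °C, 5% CO2) seeded for 24 h, then treated with varying concentrations for 24 h. LDH measured at 490 nm in both supernatant and trypsinized cell lysate with a non-radioactive kit. % release = supernatant/(supernatant + lysate) × 100. Two independent experiments in triplicate.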

Lipid bilayer [17] = experiment: Membrane permeabilization in bacterial membrane model consisting large unilamellar vesicle of dipalmitoylphosphatidylcholine:dipalmitoylphosphatidylglycerol at ratio of 7:3 assessed as calcein release at 5 ug/ml after 90 mins by fluorescence assay; format: cell membranes; method in brief: as §2
[18] = Induction of hemolysis in human RBC assessed as hemoglobin release after 1 hr by microtiter plate reader analysis; format: cell-based, Erythrocyte
Method in brief: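 Freshly isolated human RBCs washed three times in PBS (35 mM phosphate, 150 mM NaCl, pH 7.2) and used as a 4% (v/v) suspension. Mixed 1:1 with twofold serial dilutions of compound, incubated 1 h at 37 °C without agitation, then centrifuged. Supernatant A540 read. PBS defined 0% and 1% Triton X-100 defined 100% lysis; HC50 and HC10 derived.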

Staphylococcus aureus [19] = experiment: Antibacterial activity against methicillin-resistant Staphylococcus aureus ATCC BAA-1720 assessed as growth inhibition after 18 hrs by CLSI microdilution broth assay; format: functional; settings: ATCC BAA-1720, 18 h
Method in brief: (§5)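 Modified CLSI broth microdilution in Mueller-Hinton broth. Wells held 90 µL of about 2 × 10^5 CFU/mL inoculum plus 10 µL of serially diluted peptidomimetic, range 0.7-100 µg/mL. Plates were incubated overnight with agitation at 37 °C and absorbance read at 600 nm after 18 h. Controls: inoculum without compound, and uninoculated broth. Run in triplicate.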

[20] = Membrane permeabilization in mammalian membrane model consisting large unilamellar vesicle of dipalmitoylphosphatidylcholine:cholesterol at ratio of 10:1 assessed as calcein release at 15 ug/ml after 5 mins by fluorescence assay; format: cell membranes
Method in brief: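 LUVs of DPPC/cholesterol 10:1 (w/w) loaded with calcein, extruded through 100 nm filters, and cleared of free dye on Sephadex G-50. Diluted to 40 µM lipid in calcein-free buffer (150 mM NaCl, 0.1 mM EDTA). Calcein release read at ex 490/em 520 nm, normalized to Triton X-100 lysis.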

[21] = test system: Staphylococcus epidermidis; experiment: Antibacterial activity against methicillin-resistant Staphylococcus epidermidis ATCC 51625 assessed as growth inhibition after 18 hrs by CLSI microdilution broth assay; format: functional; settings: ATCC 51625, 18 h; method in brief: as §5
Plasma = experiment: Stability in human plasma assessed as compound degradation after 24 hrs by RP-HPLC analysis; format: ADME, cell-free; settings: 24 h
Method in brief: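 Compound (1 mg/mL stock in water; 50 µL) added to 1 mL fresh heparinized human plasma and held at 37 °C. Samples taken at 30 min, 1, 2, 6, 12 and 24 h. Proteins precipitated with 95% ethanol, cooled at 4 °C for 15 min and centrifuged at 18,000 g. Supernatant analyzed by RP-HPLC with UV detection at 280 nm.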

NCCCC(NC(=O)C(Cc1c[nH]c2ccccc12)NC(=O)c1cccc(NC(=O)C(Cc2c[nH]c3ccccc23)NC(=O)C(CCCN)NC(=O)C(N)Cc2c[nH]c3ccccc23)c1)C(N)=O (stereo unspecified) (H-W[Orn]W[3Abz]W[Orn]-NH2; configuration not given here)
remaining at 96 h (alpha chymotrypsin): 70%
MIC (Pseudomonas aeruginosa): 15.5 µg/mL (≈ 16.8 µM)
inhibition (Staphylococcus aureus [1]): Active
MIC (Staphylococcus aureus [2]): 6.25 µg/mL (≈ 6.77 µM)
Stability [3]: Stable
Activity (Lipid bilayer [4]): Dose-dependent effect
Selectivity ratio [5]: 62.4
Activity (HaCaT [6]): Dose-dependent effect
CFU/ml (Staphylococcus aureus [7]): 1000
Stability [8]: Stable
Retention_time [9]: 25.378 min
CFU/ml (Escherichia coli [10]): 1000
Activity (Lipid bilayer [11]): 48%
MIC (Bacillus subtilis): 25 µg/mL (≈ 27.1 µM)
Activity (Escherichia coli [12]): Active
MIC (Escherichia coli [13]): 20 µg/mL (≈ 21.7 µM)
Activity (Staphylococcus aureus [14]): Active
inhibition (Staphylococcus aureus [15]): Active
Activity (HaCaT [16]): Toxic
Activity (Lipid bilayer [17]): 23%
HC10 ([18]; erythrocyte, 1 h): 100 µg/mL
HC50 at 1 h ([18]; red blood cells): 390 µg/mL
MIC (Staphylococcus aureus [19]): 5 µg/mL (≈ 5.42 µM)
Activity [20]: inactive
MIC [21]: 6.25 µg/mL (≈ 6.77 µM)
Stability (Plasma): Stable
